PMC10633881 (ACS Omega, 2023)
Residues, ends and D or L forms follow the SMILES beside them. No end group written: not given here.

Key:
MCF-7 cells = assay: Cell viability, CCK-8 method; format: cell-based, human; settings: 10 μM peptide, 24 h, CCK8
How it was run: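 MCF-7 cells (MEM, 10% FBS, 37 °C, 5% CO2) were seeded at 5×10^3 cells/well in 96-well plates. After 24 h, the medium was removed and replaced with MEM containing peptide. After 24 h at 37 °C, viability was read by CCK-8.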

K562 cells [1] = assay: LDH leakage assay; format: cell-based, human; settings: 10 μM peptide, 24 h, serum-free medium
How it was run: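 K562 cells were seeded in 96-well plates for 24 h, then incubated 24 h with peptide in serum-free medium using a kit. Plates were spun at 400g for 5 min. Supernatant was mixed with LDH detection solution and shaken 30 min at room temperature, then read at 490 nm. Untreated wells = no leakage; LDH-releasing reagent = 100% leakage.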

K562 cells [2] = assay: Cell viability, CCK-8 method; format: cell-based, human; settings: 10 μM peptide, 24 h, CCK8
How it was run: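 K562 cells (IMDM, 10% FBS, 37 °C, 5% CO2) were seeded at 5×10^3 cells/well in 96-well plates. After 24 h, IMDM containing peptide was added without removing the medium. After 24 h at 37 °C, viability was read by CCK-8.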

Serum stability assay = format: in vitro ADME; settings: peptide solution (10 mM), 37 °C, supernatant analysed by RP-HPLC
[3] = tested on: cancer cells and murine fibroblasts; settings: read-out: antiproliferative activity IC50 values; against cancer cells and murine fibroblasts; cited from earlier work

Compound | anticancer activity in the preliminary screening, compared with F1, MCF-7 cells (MCF-7 cells) | LDH leakage (cell membrane destruction) (K562 cells [1]) | anticancer activity in the preliminary screening, compared with F1, K562 cells (K562 cells [2]) | peptide degraded after incubation in 10% serum for 1 h (Serum stability assay) | IC50 [3] [µM]
CCCCCCCCCC(=O)N[C@@H](Cc1ccccc1)C(=O)N[C@H](C(=O)NCC(=O)N[C@H](C(=O)N[C@@H](CC(C)C)C(=O)N[C@H](C(=O)N1CCC[C@H]1C(=O)N[C@@H](CC(C)C)C(=O)N[C@@H](C)C(=O)N[C@@H](CC(C)C)C(=O)NCC(=O)N[C@@H](C)C(=O)N[C@@H](CC(C)C)C(=O)N[C@H](C(=O)N[C@@H](CCCCN)C(=O)N[C@@H](CC(C)C)C(=O)N[C@@H](Cc1ccccc1)C(=O)N[C@@H](CCCCN)C(N)=O)[C@@H](C)O)[C@@H](C)CC)[C@@H](C)O)[C@@H](C)CC [A-10] (HELM PEPTIDE1{[CCCCCCCCCC(=O)[*:2]].F.I.G.T.L.I.P.L.A.L.G.A.L.T.K.L.F.K.[am]}$$$$V2.0) | strongest anticancer activity | stronger than that of F1 | strongest anticancer activity | hardly degraded | 
FIGTLIPLALGALTKLFK-NH2 [F1, Figainin 1, reference compound] |  | destroyed cell membranes |  |  | 10.5 to 13.7
